Data on 20 compounds can be found in PubChem BioAssay AID504354 (Broad Institute, 2011).

The structures appear in SMILES notation. Unmarked numbers belong to inactive results.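 The calls were made as follows: active = curve reaches 10% of the strong reference activator's caspase signal at or below the top valid tested dose; inactive = signal moves in the opposite direction, or the rest.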

This assay in a line: caspase activation in unprimed MEWO cells, dose response, counter-screen for A1 inhibitor project, cell-based, luminescence, dry powder, set 2 (AID 504354). Conditions: caspase-Glo luminescence, 3 h, stronger effect = higher value; at 35 µM unless noted. In short, it runs like this:
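Material – unprimed MEWO cell line expressing A1 · Quantity – 2500 cells per well · Medium – RPMI-1640 growth medium with 10% FBS · Doses – compound delivered into wells by pin transfer · Times – 3 h 37 °C compound exposure, 1 h room-temperature reagent incubation · Measured by – CaspaseGlo luminescence · Evaluation – caspase activity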
For orientation: A counterscreen serves to expose hits that act by an unwanted route or on another target.
As for `O=c1oc2ccccc2c(Sc2ccccc2)c1[N+](=O)[O-]`, the caspase activation is -5.15%. The value for `CCOC(=O)N1CCN(c2c([N+](=O)[O-])c(=O)n(C)c3ccccc23)CC1` was 2.35%; that for `Cc1ccc(Sc2c([N+](=O)[O-])c(=O)oc3ccccc23)cc1` was -4.32%. The same measure for `O=c1oc2ccccc2c(Cl)c1[N+](=O)[O-]`: -4.52% [at 16 µM]; for `CCOCCCNc1c([N+](=O)[O-])c(=O)n(C)c2ccccc12`: 2.4%; for `Cc1ccc(Nc2c([N+](=O)[O-])c(=O)oc3ccccc23)cc1`: 1.87% [at 2.1 µM]. `CN1C(=O)C(C)(C)N(Cc2ccccc2)c2ccccc21`: the caspase activation was 0.935% [at 2.1 µM].

Consider `Cc1ccc(Sc2cc(=O)n(C)c3ccccc23)cc1`, for which the caspase activation was -6.38%. `Cc1ccc(Nc2c([N+](=O)[O-])c(=O)n(C)c3ccccc23)cc1`: the caspase activation is 1.4% [at 1 µM].

Consider `O=[N+]([O-])c1cnc2ccccc2c1Sc1ccccc1`, for which the caspase activation is 5.29% [at 16 µM]. The value for `Cn1c(=O)c([N+](=O)[O-])c(Oc2ccccc2)c2ccccc21` was 2.97% [at 0.135 µM]; that for `Cn1c(=O)c([N+](=O)[O-])c(Nc2ccc(Cl)cc2)c2ccccc21` was 1.87% [at 1 µM]. The value for `CCSc1c([N+](=O)[O-])c(=O)oc2ccccc12` was -0.935% [at 0.26 µM]; that for `O=C(Oc1cccc(/C=N/Nc2nc(Nc3ccccc3)nc(N3CCOCC3)n2)c1)c1ccco1` was 2.6% [at 16 µM]; that for `Cc1ccc(Sc2c([N+](=O)[O-])cnc3ccccc23)cc1` was 6.63% [at 16 µM]. The value for `Cn1c(=O)c([N+](=O)[O-])c(-n2cnc3ccccc32)c2ccccc21` was 1.87% [at 4.2 µM].

Take `Cc1ccc(Sc2c([N+](=O)[O-])c(=O)n(C)c3ccccc23)cc1`: the caspase activation is 2.38%. The same measure for `O=c1oc2ccccc2c(N2CCCCC2)c1[N+](=O)[O-]`: -1.32% [at 16 µM]; for `Cn1c(=O)c([N+](=O)[O-])c(Cl)c2ccccc21`: 4.66% [at 8 µM]. As for `O=c1oc2ccccc2c(Nc2cc(Cl)cc(Cl)c2)c1[N+](=O)[O-]`, the caspase activation was -1.06% [at 8 µM].
